Results on twelve compounds are retold here after PMC9082783 (RSC Advances, 2018).

“Also recorded” adds a separate entry of the source. Like-named read-outs stand apart in the source and are kept apart here.

A short description of one series: Hemolytic activity. The note with it: bovine, erythrocyte (RBC) suspension, pH 7.4. The format is cell-based. An outline of the steps:
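Bovine blood collected in EDTA, diluted in 0.9% NaCl and centrifuged at 1000 × g for 10 min. Erythrocytes were resuspended in PBS pH 7.4. Test compound solution (10 mg/mL stock) was mixed with the RBC suspension and incubated 30 min at room temperature. PBS served as negative control, Triton X-100 as positive control. Triplicate runs; mean ± SEM; % hemolysis calculated by formula.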

The target of series [1] is T1, Jack bean urease (Canavalia ensiformis, UniProt P07374). The series can be described thus: In vitro urease inhibitory activity. Format: biochemical.
T1 sequence (P07374 whole entry, looked up): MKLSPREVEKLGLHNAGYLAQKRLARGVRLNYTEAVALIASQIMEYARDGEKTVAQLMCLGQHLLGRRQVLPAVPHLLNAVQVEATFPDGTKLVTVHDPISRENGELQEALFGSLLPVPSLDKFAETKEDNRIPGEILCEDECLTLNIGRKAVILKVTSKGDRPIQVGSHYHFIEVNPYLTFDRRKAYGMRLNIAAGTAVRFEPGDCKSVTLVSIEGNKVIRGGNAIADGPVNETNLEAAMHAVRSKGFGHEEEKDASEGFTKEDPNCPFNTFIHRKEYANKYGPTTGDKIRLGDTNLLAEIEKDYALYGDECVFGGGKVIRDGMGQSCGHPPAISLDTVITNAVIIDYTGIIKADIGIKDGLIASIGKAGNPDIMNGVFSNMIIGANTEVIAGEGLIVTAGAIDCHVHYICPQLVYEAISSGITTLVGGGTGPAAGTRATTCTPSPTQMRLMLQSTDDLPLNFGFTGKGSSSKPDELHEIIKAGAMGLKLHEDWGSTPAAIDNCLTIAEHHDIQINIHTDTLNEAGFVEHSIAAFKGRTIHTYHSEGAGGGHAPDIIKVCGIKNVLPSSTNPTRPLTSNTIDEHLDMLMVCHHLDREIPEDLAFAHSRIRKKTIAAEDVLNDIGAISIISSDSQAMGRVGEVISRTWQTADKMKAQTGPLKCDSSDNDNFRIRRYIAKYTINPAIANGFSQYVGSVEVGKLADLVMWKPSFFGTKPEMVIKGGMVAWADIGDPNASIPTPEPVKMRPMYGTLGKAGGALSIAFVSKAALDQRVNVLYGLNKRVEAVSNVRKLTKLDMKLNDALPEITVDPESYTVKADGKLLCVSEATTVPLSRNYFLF
For series [2], the target named is T1, Jack bean urease. The series can be described thus: Kinetic analysis of urease inhibition. The format is biochemical. In short, it runs like this: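 Jack bean urease (5 U/mL enzyme solution) in potassium phosphate buffer (10 mM K2HPO4, 1 mM EDTA, 10 mM LiCl, pH 8.2) at 37 °C. Ammonia read by indophenol method at 625 nm. Initial velocities taken from per-minute readings up to 10 min. Mode from Lineweaver–Burk plots; Ki from secondary plot with linear least-squares fit.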

A word on the IC50: it is the concentration that inhibits the measured activity by half. Turning to `CCOc1ccc(NC(=O)CCCSc2nnc(CCCc3c[nH]c4ccccc34)o2)cc1` [Compound 8a], the hemolysis at 30 min in the series “Hemolytic activity” came out at 3.16 ± 0.05%. Moreover, half-maximal inhibition against Jack bean urease [1] (IC50) required 52.3 ± 4.4 nM.

In the case of `CCc1ccccc1NC(=O)CCCSc1nnc(CCCc2c[nH]c3ccccc23)o1` [Compound 8b], in the series “Hemolytic activity”, the hemolysis at 30 min stood at 2.41 ± 0.03%. The IC50 at Jack bean urease [1] worked out at 54.2 ± 21.1 nM.

One may read the Ki as a measure of affinity in units of concentration, obtained from inhibition or displacement. In “Hemolytic activity”, `CCc1ccc(NC(=O)CCCSc2nnc(CCCc3c[nH]c4ccccc34)o2)cc1` [Compound 8c] gave a hemolysis at 30 min of 0.62 ± 0.02%. For the same compound, the IC50 at Jack bean urease [1] was 17.5 ± 6.5 nM. The Ki at Jack bean urease [2] turned out to be 3 nM. Further, the “Vmax (ΔA/Min)” value on Jack bean urease [2] (8c concentration 0.017 μM) is given as 6.119 × 10^−5 ΔA/Min; at Jack bean urease [2] (8c concentration 0.034 μM) it was 4.599 × 10^−5 ΔA/Min. The Inhibition type entry at Jack bean urease [2] (Lineweaver-Burk plot) is “non-competitively; also recorded: Non-competitive”.

`Cc1ccccc1NC(=O)CCCSc1nnc(CCCc2c[nH]c3ccccc23)o1` [Compound 8d] came in with a hemolysis at 30 min in “Hemolytic activity” of 5.18 ± 0.03%. The IC50 at Jack bean urease [1] was determined as 71.7 ± 15.2 nM.

Turning to `Cc1cccc(NC(=O)CCCSc2nnc(CCCc3c[nH]c4ccccc34)o2)c1` [Compound 8e], the hemolysis at 30 min in “Hemolytic activity” came out at 5.92 ± 0.02%. Further, the IC50 against Jack bean urease [1] was 32.3 ± 11.9 nM.

Turning to `Cc1ccc(NC(=O)CCCSc2nnc(CCCc3c[nH]c4ccccc34)o2)cc1` [Compound 8f], the hemolysis at 30 min in the series “Hemolytic activity” came to 3.51 ± 0.04%. The IC50 against Jack bean urease [1] worked out at 102 ± 29.9 nM.

In turn, `Cc1ccc(NC(=O)CCCSc2nnc(CCCc3c[nH]c4ccccc34)o2)c(C)c1` [Compound 8g, N-(2,4-dimethylphenyl)-4-({5-[3-(1H-indol-3-yl)propyl]-1,3,4-oxadiazol-2-yl}sulfanyl)butanamide] had a hemolysis at 30 min in “Hemolytic activity” of 1.41 ± 0.01%. Besides, on Jack bean urease [1], the IC50 was found to be 200 ± 12.2 nM.

As to `Cc1cccc(C)c1NC(=O)CCCSc1nnc(CCCc2c[nH]c3ccccc23)o1` [Compound 8h], the hemolysis at 30 min in the series “Hemolytic activity” turned out to be 2.63 ± 0.02%. Moreover, 25.1 ± 8.3 nM corresponded to half-maximal inhibition at Jack bean urease [1] (IC50).

For `Cc1cc(C)cc(NC(=O)CCCSc2nnc(CCCc3c[nH]c4ccccc34)o2)c1` [Compound 8i], in “Hemolytic activity”, the hemolysis at 30 min was 7.32 ± 0.03%. Half-maximal inhibition against Jack bean urease [1] (IC50) was put at 124 ± 31.8 nM.

With `CCc1cccc(C)c1NC(=O)CCCSc1nnc(CCCc2c[nH]c3ccccc23)o1` [Compound 8j], the hemolysis at 30 min in the series “Hemolytic activity” is 9.63 ± 0.05%. Moreover, at Jack bean urease [1], the IC50 stood at 37.5 ± 5.8 nM.

Regarding `NC(N)=S` [Thiourea, reference compound], the IC50 at Jack bean urease [1] (read-out: Urease activity IC50 ± SEM, Jack bean urease 5 U/mL, 100 mM urea, pH 8.2, 30 min at 37 °C, triplicate) was determined as 4750 ± 54.6 nM.

As for `CC(C)(C)CC(C)(C)c1ccc(OCCO)cc1` [Triton X, reference compound], the hemolysis at 30 min in “Hemolytic activity” stood at 89.11 ± 0.01%.
